Measured values as given in ChEMBL document CHEMBL1165950, “Design and synthesis of new potent anticancer pyrazoles with high FLT3 kinase inhibitory selectivity” (Bioorg Med Chem, 2010).

Key:
Assay type in all cases: functional
[1] = system: TK-10; experiment: Cytotoxicity against human TK10 cells assessed as cell growth at 1 uM after 48 hrs by sulforhodamine B assay; conditions: TK-10, 48 h, read-out: Activity
[2] = system: HCT-15; experiment: Cytotoxicity against human HCT15 cells assessed as cell growth at 10 uM; conditions: read-out: Activity
Method in brief: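 Single-dose NCI-60 screen at 10 µM. Cells were grown in RPMI 1640 with 5% FBS and 2 mM L-glutamine, then treated for 48 h at 37 °C. Protein was measured by SRB staining with absorbance at 515 nm. Percentage growth was recorded, and inhibition percentage was calculated as 100 minus growth percentage.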

[3] = system: MDA-MB-468; experiment: Cytotoxicity against human MDA-MB-468 cells assessed as cell growth at 0.001 uM after 48 hrs by sulforhodamine B assay; conditions: MDA-MB-468, 48 h, read-out: Activity
[4] = system: MDA-MB-231; experiment: Cytotoxicity against human MDA-MB-231 cells assessed as cell growth at 1 uM after 48 hrs by sulforhodamine B assay; conditions: MDA-MB-231, 48 h, read-out: Activity
[5] = system: SF-295; experiment: Cytotoxicity against human SF295 cells assessed as cell growth at 0.001 uM after 48 hrs by sulforhodamine B assay; conditions: SF-295, 48 h, read-out: Activity
[6] = system: M14; experiment: Cytotoxicity against human M14 cells assessed as cell growth at 0.001 uM after 48 hrs by sulforhodamine B assay; conditions: M14, 48 h, read-out: Activity
[7] = system: UACC-257; experiment: Cytotoxicity against human UACC257 cells assessed as cell growth at 10 uM; conditions: read-out: Activity
Method in brief: (§1)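 NCI-60 screen: cells grown in RPMI 1640 with 5% FBS and 2 mM L-glutamine, plated at 5000–40,000 cells/well according to doubling time, and preincubated 24 h at 37 °C, 5% CO2. The single 10 µM dose (DMSO stock) was added, then incubated 48 h. Cells were TCA-fixed and stained with 0.4% SRB, read at 515 nm, and growth % calculated against time-zero and control plates.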

[8] = system: UACC-257; experiment: Growth inhibition of human UACC257 cells after 48 hrs by sulforhodamine B assay; conditions: UACC-257, 48 h; for CC50: read-out: LC50 (the source's name)
Method in brief: (§2)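 NCI 60-cell screen, five-dose mode. Cells grown in RPMI 1640 with 5% FBS and 2 mM L-glutamine and plated at 5000-40,000 cells/well according to doubling time. After 24 h preincubation, a Tz plate was TCA-fixed. Five concentrations (10-fold or 1/2 log dilutions) were applied for 48 h at 37 °C. SRB staining read at 515 nm. IC50 taken from [(Ti-Tz)/(C-Tz)]×100 = 50.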

[9] = system: NCI/ADR-RES; experiment: Cytotoxicity against human NCI/ADR-RES cells assessed as cell growth at 0.01 uM after 48 hrs by sulforhodamine B assay; conditions: read-out: Activity
[10] = system: UACC-62; experiment: Cytotoxicity against human UACC62 cells assessed as cell growth at 100 nM after 48 hrs by sulforhodamine B assay; conditions: UACC-62, 48 h, read-out: Activity
[11] = system: SF-268; experiment: Cytotoxicity against human SF268 cells assessed as cell growth at 1 uM after 48 hrs by sulforhodamine B assay; conditions: SF-268, 48 h, read-out: Activity
[12] = system: LOX IMVI; experiment: Cytotoxicity against human LOXIMVI cells assessed as cell growth at 100 nM after 48 hrs by sulforhodamine B assay; conditions: read-out: Activity
[13] = system: NCI/ADR-RES; experiment: Growth inhibition of human NCI/ADR-RES cells after 48 hrs by sulforhodamine B assay; conditions: for CC50: read-out: LC50 (the source's name); method in brief: as §2
[14] = system: SW-620; experiment: Cytotoxicity against human SW620 cells assessed as cell growth at 10 uM after 48 hrs by sulforhodamine B assay; conditions: SW-620, 48 h, read-out: Activity
[15] = system: MDA-MB-435; experiment: Cytotoxicity against human MDA-MB-435 cells assessed as cell growth at 0.001 uM after 48 hrs by sulforhodamine B assay; conditions: MDA-MB-435, 48 h, read-out: Activity
[16] = system: NCI-H226; experiment: Cytotoxicity against human NCI-H226 cells assessed as cell growth at 0.001 uM after 48 hrs by sulforhodamine B assay; conditions: NCI-H226, 48 h, read-out: Activity
[17] = system: A549; experiment: Cytotoxicity against human A549 cells assessed as cell growth at 1 uM after 48 hrs by sulforhodamine B assay; conditions: A549, 48 h, read-out: Activity
Method in brief: (§3)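 NCI-60 five-dose screen. Cells were grown in RPMI 1640 with 5% FBS and 2 mM L-glutamine, plated at 5000–40,000 cells/well and preincubated for 24 h. Time-zero plates were TCA-fixed. DMSO-solubilized drug was added at five concentrations (10-fold or ½-log serial dilutions) for 48 h at 37 °C, 5% CO2. Cells were TCA-fixed, stained with 0.4% SRB and read at 515 nm. Percent growth used time-zero, control and test absorbances.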

[18] = system: NCI-H322M; experiment: Cytotoxicity against human NCI-H322M cells assessed as cell growth at 0.01 uM after 48 hrs by sulforhodamine B assay; conditions: read-out: Activity
[19] = system: MCF7; experiment: Cytotoxicity against human MCF7 cells assessed as cell growth at 10 uM; conditions: read-out: Activity; method in brief: as §1
[20] = system: SNB-19; experiment: Cytotoxicity against human SNB19 cells assessed as cell growth at 10 uM after 48 hrs by sulforhodamine B assay; conditions: SNB-19, 48 h, read-out: Activity
[21] = system: SK-MEL-5; experiment: Cytotoxicity against human SK-MEL-5 cells assessed as cell growth at 10 uM after 48 hrs by sulforhodamine B assay; conditions: SK-MEL-5, 48 h, read-out: Activity
[22] = system: NCI-H522; experiment: Cytotoxicity against human NCI-H522 cells assessed as cell growth at 100 nM after 48 hrs by sulforhodamine B assay; conditions: NCI-H522, 48 h, read-out: Activity
[23] = system: NCI-H322M; experiment: Growth inhibition of human NCI-H322M cells after 48 hrs by sulforhodamine B assay; conditions: for CC50: read-out: LC50 (the source's name); method in brief: as §2
[24] = system: ACHN; experiment: Cytotoxicity against human ACHN cells assessed as cell growth at 1 uM after 48 hrs by sulforhodamine B assay; conditions: read-out: Activity; method in brief: as §3
[25] = Cytotoxicity against human Hs 578T cells assessed as cell growth at 0.01 uM after 48 hrs by sulforhodamine B assay; conditions: read-out: Activity
[26] = system: IGROV-1; experiment: Cytotoxicity against human IGROV1 cells assessed as cell growth at 1 uM after 48 hrs by sulforhodamine B assay; conditions: IGROV-1, 48 h, read-out: Activity
[27] = system: SF-295; experiment: Growth inhibition of human SF295 cells after 48 hrs by sulforhodamine B assay; conditions: SF-295, 48 h; for CC50: read-out: LC50 (the source's name); method in brief: as §2
[28] = system: UACC-257; experiment: Cytotoxicity against human UACC257 cells assessed as cell growth at 0.01 uM after 48 hrs by sulforhodamine B assay; conditions: UACC-257, 48 h, read-out: Activity
[29] = system: SK-MEL-28; experiment: Cytotoxicity against human SK-MEL-28 cells assessed as cell growth at 10 uM; conditions: read-out: Activity; method in brief: as §1
[30] = system: BT-549; experiment: Cytotoxicity against human BT549 cells assessed as cell growth at 1 uM after 48 hrs by sulforhodamine B assay; conditions: BT-549, 48 h, read-out: Activity; method in brief: as §3

Row | Compound | growth at 1 µM [1] | growth at 10 µM [2] | growth at 0.001 µM [3] | growth at 1 µM [4] | growth at 0.001 µM [5] | growth at 0.001 µM [6] | growth at 10 µM [7] | GI50 [8] | TGI [8] | CC50 [8] | growth at 0.01 µM [9] | growth at 0.1 µM [10] | growth at 1 µM [11] | growth at 0.1 µM [12] | GI50 [13] | TGI [13] | CC50 [13] | growth at 10 µM [14] | growth at 0.001 µM [15] | growth at 0.001 µM [16] | other results
1 | Cc1cc(O)cc(-c2nn(CC#N)cc2-c2ccnc(-c3ccc(N(C)C)cc3)c2)c1 | 44% | 22.9% | 98% | 11% | 93% | 96% | 54.1% | 4.35 µM | 35.6 µM | > 100 µM | 96% | 87% | 17% | 101% | 2.54 µM | 7.93 µM | > 100 µM | -33% | 99% | 100% | growth at 1 µM [17]: 23%; growth at 0.01 µM [18]: 92%; growth at 10 µM [19]: 14.9%; growth at 10 µM [20]: -15%; growth at 10 µM [21]: -93%; growth at 0.1 µM [22]: 75%; GI50 [23]: 6.08 µM; TGI [23]: 59.8 µM; CC50 [23]: > 100 µM; growth at 1 µM [24]: 18%; growth at 0.01 µM [25]: 95%; growth at 1 µM [26]: 24%; GI50 [27]: 2.18 µM; TGI [27]: 8.71 µM; CC50 [27]: 84.1 µM; growth at 0.01 µM [28]: 81%; growth at 10 µM [29]: 38.1%; growth at 1 µM [30]: 4%
2 | COc1cc(C)cc(-c2nn(CC#N)cc2-c2ccnc(-c3ccc(N(C)C)cc3)c2)c1 | 29% | 8.19% | 96% | -15% | 93% | 96% | 68.2% | 0.448 µM | > 100 µM | > 100 µM | 99% | 18% | -2% | 39% | 0.253 µM | 0.655 µM | > 100 µM | 11% | 103% | 103% | growth at 1 µM [17]: 14%; growth at 0.01 µM [18]: 108%; growth at 10 µM [19]: 10.1%; growth at 10 µM [20]: 9%; growth at 10 µM [21]: -66%; growth at 0.1 µM [22]: -39%; TGI [23]: > 1 µM; CC50 [23]: > 100 µM; growth at 1 µM [24]: 2%; growth at 0.01 µM [25]: 100%; growth at 1 µM [26]: 5%; GI50 [27]: 0.304 µM; TGI [27]: 1.91 µM; CC50 [27]: > 100 µM; growth at 0.01 µM [28]: 91%; growth at 10 µM [29]: 32.4%; growth at 1 µM [30]: -10%
3 | COc1cc(C)cc(-c2nn(CC#N)cc2-c2ccc(-c3cccc(C(C)=O)c3)nc2)c1 | 2% | 23.4% | 83% | 13% | 99% | 94% | 50.8% | 3.61 µM | > 100 µM | > 100 µM | 91% | 71% | 23% | 82% | 1.31 µM | 6.06 µM | > 100 µM | -11% | 101% | 95% | growth at 1 µM [17]: 21%; growth at 0.01 µM [18]: 91%; growth at 10 µM [19]: 8.74%; growth at 10 µM [20]: 19%; growth at 10 µM [21]: -75%; growth at 0.1 µM [22]: 68%; GI50 [23]: 4.36 µM; TGI [23]: 50.8 µM; CC50 [23]: > 100 µM; growth at 1 µM [24]: 24%; growth at 0.01 µM [25]: 100%; growth at 1 µM [26]: 1%; GI50 [27]: 2.63 µM; TGI [27]: > 100 µM; CC50 [27]: > 100 µM; growth at 0.01 µM [28]: 85%; growth at 10 µM [29]: 44.7%; growth at 1 µM [30]: 5%
